Here are results for five molecules from ChEMBL document CHEMBL1124344, “5-Piperazinylalkyl-2(3H)-oxazolones with neuroleptic activity” (J Med Chem, 1989).

Test [1] has as its system Mus musculus. In words: Inhibitory activity against tremorine-induced salivation, after 5 hour of peroral administration in mouse. The following applies: po.
Test [2] is filed under the species Rattus norvegicus. The experiment in a line: Binding affinity against rat striatal membranes using [3H]spiroperidol as the radioligand after 15 min of incubation at 37 °C.
Test [3] relates to Mus musculus. In words: Effect on skeletal muscle tone, after 1 hour of peroral administration in mouse. It counts as functional. The conditions noted are these: Muscle tissue, po. Summed up:
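Male mice suspended by forepaws from a 1.8-mm wire stretched 15 cm above a plane. Trained normal mice touch the wire with a hind paw within 2 s (traction) and hang at least 1 min (suspension). Oral dosing 1 or 5 h before. ED50 is the dose making 50% of mice fall without traction and suspension.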

Test [4] has as its system Mus musculus. The experiment in a line: Activity of inclined screen in mouse, after 1 hour of peroral administration in mouse. It counts as functional. The conditions noted are these: po. Summed up: (§1)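 Male mice dosed orally (arabic gum suspension, 10 mL/kg, fasted overnight) 1 or 5 h before testing. Placed for 1 h on a wire screen bent at 60° to the horizontal. Ataxic or miorelaxed mice slide off. ED50 is the dose at which 50% of mice fall, by probit analysis. Ten animals per dose, with vehicle controls.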

The subject of test [5] is Mus musculus. The experiment in a line: Contractile activity in skeletal muscles, after 5 hour of peroral administration in mouse. It counts as functional. The conditions noted are these: Muscle tissue, po. In short, it runs like this:
(§2)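 Male mice were placed for 1 h on a 60° inclined wire screen just after dosing and 4 h later. In a second test, trained mice hung by the forepaws from a horizontal 1.8 mm wire 15 cm up; normal mice touch it with a hind paw within 2 s and stay ≥1 min. ED50 is the dose making 50% fall. Dosing was oral in gum arabic suspension at 10 mL/kg after an overnight fast.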

In test [6] the test system is Mus musculus. The experiment in a line: Activity of inclined screen in mouse, after 5 hour of peroral administration in mouse. It counts as functional. The following applies: po. Summed up:
as §1

The subject of test [7] is Mus musculus. In words: Anticonvulsant activity against electroshock-induced convulsions, after 5 hours of peroral administration in mouse. It counts as functional. The following applies: po. In short, it runs like this: (§3)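 Compounds were dosed as bases suspended in arabic gum at 10 mL/kg orally, after an overnight fast, with vehicle controls. Protection meant no bilateral forepaw clonic seizures or head twitches (tryptamine), or no tonic hind-limb extension (the other two). ED50 is the dose protecting 50%, by probit analysis.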

The subject of test [8] is Mus musculus. In words: Effect on skeletal muscle tone, after 5 hour of peroral administration in mouse. It counts as functional. The conditions noted are these: Muscle tissue, po. Summed up:
as §2

Test [9] deals with Mus musculus. In words: Inhibitory activity against tremorine-induced salivation, after 1 hour of peroral administration in mouse. The following applies: po. It counts as functional. Summed up:
(§4)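 Male mice fasted overnight, dosed orally with arabic gum suspension (10 mL/kg) 1 or 5 h before test, vehicle controls included. Tremorine 20 mg/kg ip given 1 h after compounds; central (tremor) and peripheral (salivation) parasympathetic signs recorded. ED50 = dose protecting 50% of animals, by probit analysis.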

Test [10] concerns Mus musculus. In words: Anticonvulsant activity against electroshock-induced convulsions, after 1 hour of peroral administration in mouse. The following applies: po. It counts as functional. Summed up: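 Male mice given oral drug in arabic gum suspension (10 mL/kg) after overnight fast, then challenged by maximal electroshock. Protection means absence of tonic hind-limb extension. ED50 is the dose protecting 50% of mice, by probit analysis.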

The subject of test [11] is Mus musculus. In words: Lethal dose in mice by administered the compound intraperitoneally. It counts as functional. The conditions noted are these: ip. Summed up: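 Acute toxicity tested in mice by the intraperitoneal route. LD50 is the dose killing 50% of treated mice, computed by Finney probit analysis; values are approximate.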
In test [12] the test system is Mus musculus. The experiment in a line: Inhibitory activity against tremorine-induced tremors, after 1 hour of peroral administration in mouse at a dose of 60 mg/kg. The conditions noted are these: route oral. It counts as functional. In short, it runs like this:
as §4

For test [13], the system named is Rattus norvegicus. The experiment in a line: Inhibitory activity against norepinephrine-induced lethality, after 5 hour of peroral administration in rat. The following applies: po. It counts as functional. In short, it runs like this:
(§5)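 Rats (80–90 g) dosed orally (arabic gum, 10 mL/kg) 1 or 5 h before norepinephrine 0.5 mg/kg iv, which kills unprotected rats within 30 min. ED50 is the dose protecting 50% of rats from lethality, by probit analysis.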

Test [14] relates to Mus musculus. In words: Anticonvulsant activity against electroshock-induced convulsions, after 1 hour of peroral administration in mouse at a dose of 40 mg/kg. It counts as functional. The following applies: route oral. In short, it runs like this: as §3
In test [15] the test system is Mus musculus. In words: Inhibitory activity against tremorine-induced salivation, after 5 hour of peroral administration in mouse at a dose of 60 mg/kg. It counts as functional. The conditions noted are these: route oral. In short, it runs like this: as §4
Test [16] has as its system Mus musculus. In words: Inhibitory activity against tremorine-induced salivation, after 1 hour of peroral administration in mouse at a dose of 60 mg/kg. It counts as functional. The conditions noted are these: route oral. Summed up:
as §4

In test [17] the test system is Rattus norvegicus. The experiment in a line: Activity to evoke catalepsy in rats, by administering perorally. It counts as functional. The following applies: po. In short, it runs like this: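 Rats fasted overnight and given oral doses in arabic gum suspension (10 mL/kg), 1 h before screening or 1 and 5 h before profile testing. Forelegs placed on a horizontal bar 7 cm high, three times at 5-min intervals. Immobility of at least 15 s counts as catalepsy. ED50 is the dose giving catalepsy in 50% of rats, by probit analysis. Parenthetical entries give the maximal dose and percent activity.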

Test [18] relates to Mus musculus. The experiment in a line: Inhibition of spontaneous motor activity in mouse, by administering perorally. It counts as functional. The following applies: po. In short, it runs like this:
(§6)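 Mice fasted overnight, then dosed orally with compound (weighed as base) suspended in arabic gum, 10 mL/kg, with vehicle controls; 1 h pretreatment for screening tests, 1 or 5 h for others. Groups of five; locomotor activity counted 10 min in photocell activity cage, at least two groups per dose. ED50 = dose giving 50% inhibition versus controls, by probit analysis.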

Test [19] relates to Rattus norvegicus. In words: Antagonistic activity against apomorphine-induced stereotypy in rats, by administering perorally. It counts as functional. The conditions noted are these: po. Summed up: (§7)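 Male rats fasted overnight and given oral doses in arabic gum suspension (10 mL/kg) 1 h, or 1 and 5 h, before challenge. Apomorphine 3 mg/kg iv, with stereotypy observed 20 min later. ED50 is the dose inhibiting stereotypy in 50% of rats, per Janssen's method. Parenthetical entries give the maximal dose and percent activity.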

Test [20] has as its system Rattus norvegicus. In words: Inhibitory activity against norepinephrine-induced lethality, after 1 hour of peroral administration in rat. It counts as functional. The following applies: po. Summed up:
as §5

Test [21] has as its system Mus musculus. The experiment in a line: Inhibitory activity against tremorine-induced tremors, after 5 hour of peroral administration in mouse at a dose of 60 mg/kg. The conditions noted are these: route oral. It counts as functional. In short, it runs like this:
as §4

For test [22], the system named is Mus musculus. The experiment in a line: Inhibition of spontaneous motor activity, after 5 hour of peroral administration in mouse. The following applies: po. It counts as functional. Summed up:
as §6

Test [23] relates to Canis familiaris. The experiment in a line: Antagonistic activity against apomorphine-induced emesis, after 1 hr of peroral administration in dogs. It counts as functional. The following applies: Canis lupus familiaris, po. Summed up: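 Male and female dogs pretreated orally, then challenged with apomorphine 0.3 mg/kg sc. Complete protection from vomiting for 30 min after apomorphine is the criterion. ED50 is the dose protecting 50% of dogs, per Janssen's method.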

In test [24] the test system is Mus musculus. In words: Inhibition against apomorphine-induced turning, after 5 hour of peroral administration in mouse. It counts as functional. The conditions noted are these: po. Summed up:
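Mice were lesioned unilaterally with intranigrostriatal 6-hydroxydopamine (20 µg). At 7 days, strong contraversive turners 15 min after apomorphine 2 mg/kg ip were selected. A week later they were dosed orally and rechallenged. Fewer than six full rotations in 2 min counted as protection. ED50 is the dose protecting 50%.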

In test [25] the target is Dopamine receptor. The experiment in a line: Binding affinity against rat striatal membranes using [3H]spiroperidol as the radioligand, after 15 min of incubation in vitro at 37 degree C. Set-up: species or system Striatum, Membrane. Summed up:
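Crude rat striatal membranes were stored at –80 °C, then thawed and washed. They were incubated 15 min at 37 °C with drug (10⁻¹⁰ to 10⁻⁴ M), [3H]spiroperidol 0.5 nM, 1 μM pargyline and 0.1% ascorbic acid, then filtered, washed and counted. Nonspecific binding was defined with 1 μM haloperidol. IC50 was read from the displacement curve.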

In test [26] the test system is Rattus norvegicus. In words: Antagonistic activity against apomorphine-induced stereotypy, after 1 hour of peroral administration in rats at a dose of 100 mg/kg. It counts as functional. The conditions noted are these: route oral. In short, it runs like this:
as §7

As for `CN(C)CCCN1c2ccccc2Sc2ccc(Cl)cc21` [CHLORPROMAZINE], the ED50 in [1] was 2 mg/kg; in test [3] it was 2.7 mg/kg; in test [4] it was 5.4 mg/kg; in [5], 10.3 mg/kg; in test [6] it was 7 mg/kg; in [7], 10 mg/kg. Also, the ED50 was 7.5 mg/kg in test [8], 2.5 mg/kg in [9], 19.2 mg/kg in [10] and 2.7 mg/kg in test [11]. This molecule displayed an IC50 in test [2] of 180 nM.
As to `COc1ccccc1N1CCN(CCCC(=O)c2ccc(F)cc2)CC1` [FLUANISONE], the inhibition in vivo at 60 mg/kg in [12], in [15], in [16] and in test [21] was 0% each time. Further, the ED50 was determined as 5.6 mg/kg in test [13]; 18 mg/kg in [17]; 7.7 mg/kg in [18]; 49 mg/kg in test [4]; 63.2 mg/kg in test [19]; 1.9 mg/kg in test [20]. The same molecule displayed an ED50 in test [5] of 50 mg/kg. The molecule also registered an inhibition in vivo at 40 mg/kg in test [14] of 0%.
`O=C(CCCN1CCC(O)(c2ccc(Cl)cc2)CC1)c1ccc(F)cc1` [HALOPERIDOL]: the ED50 came to 21.6 mg/kg in [1]; 17.1 mg/kg in test [3]; 6.8 mg/kg in test [4]; 15 mg/kg in test [5]; 0.35 mg/kg in test [22]; 6.5 mg/kg in [6]. For the same molecule, the ED50 in test [7] turned out to be 0.38 mg/kg; in test [9], 4 mg/kg; in test [10], 1.9 mg/kg; in test [11], 0.23 mg/kg. This molecule also gave an IC50 in test [2] of 10 nM.
As for `O=c1[nH]c(-c2ccc(F)cc2)c(CCN2CCN(c3cc(Cl)cc(Cl)c3)CC2)o1` [LODIPERONE], the inhibition in vivo at 60 mg/kg in test [12], in test [15], in test [16] and in test [21] was 0% in each case. In addition, the ED50 was 4 mg/kg in test [23]; 2.7 mg/kg in test [18]; 1 mg/kg in test [24]; 200 mg/kg in test [5]; 2.5 mg/kg in test [22]. This molecule also registered an IC50 in test [25] of 68 nM. The same molecule displayed an inhibition in vivo at 100 mg/kg in [26] of 0%.
In the case of `COc1ccccc1N1CCN(CCc2oc(=O)[nH]c2-c2ccc(F)cc2)CC1` [ZOLOPERONE], the ED50 in test [23] turned out to be 0.7 mg/kg; in test [13], 8.2 mg/kg; in test [17], 55.6 mg/kg; in test [18], 4.6 mg/kg; in test [4], 91 mg/kg; in [24], 20 mg/kg. The median effective dose (ED50) stood at 10.4 mg/kg in [19]; 3.2 mg/kg in test [20]; 62.5 mg/kg in test [5]; 20.3 mg/kg in test [22]; 75 mg/kg in test [8]. For the same molecule, the IC50 in test [25] came to 250 nM.

Usually ED50 stands for the dose at which the effect has come halfway, by size or by number of responders. Low readings indicate greater potency, high ones weaker potency. For orientation: IC50 means the point on the concentration scale where inhibition reaches its midpoint. Read a low IC50 as higher potency. Usually inhibition in vivo stands for the percentage by which the read-out fell short of the control.
